Measured values published in ChEMBL document CHEMBL1143371, “2-Aminoimidazoles inhibitors of TGF-beta receptor 1” (Bioorg Med Chem Lett, 2009).

Key:
[1] = target: T1, TGF-beta receptor type-1 (Homo sapiens, UniProt P36897); experiment: Inhibition of TGFBR1 transfected in human HepG2 cells after 24 hrs by plasminogen activator inhibitor-luciferase reporter gene assay; assay type: cell-based
T1 sequence (P36897 whole entry): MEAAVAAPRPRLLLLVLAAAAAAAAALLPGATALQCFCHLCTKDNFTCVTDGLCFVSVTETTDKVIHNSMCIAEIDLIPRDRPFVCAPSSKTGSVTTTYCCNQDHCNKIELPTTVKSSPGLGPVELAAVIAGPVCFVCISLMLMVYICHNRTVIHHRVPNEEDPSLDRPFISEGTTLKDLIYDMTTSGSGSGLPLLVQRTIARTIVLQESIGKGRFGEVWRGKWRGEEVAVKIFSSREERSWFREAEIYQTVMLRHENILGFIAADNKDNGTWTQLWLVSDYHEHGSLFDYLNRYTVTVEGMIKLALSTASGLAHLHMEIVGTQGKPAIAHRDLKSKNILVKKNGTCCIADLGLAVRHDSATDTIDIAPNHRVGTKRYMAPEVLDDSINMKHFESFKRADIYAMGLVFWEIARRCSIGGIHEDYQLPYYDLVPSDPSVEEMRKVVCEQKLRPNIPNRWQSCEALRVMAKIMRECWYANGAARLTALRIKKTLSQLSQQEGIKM

[2] = target: T1, TGF-beta receptor type-1; experiment: Binding affinity to human TGFBR1
[3] = target: Mitogen-activated protein kinase 14 (Homo sapiens, UniProt Q16539); experiment: Inhibition of p38alpha
Chain of Mitogen-activated protein kinase 14 (Q16539 whole entry): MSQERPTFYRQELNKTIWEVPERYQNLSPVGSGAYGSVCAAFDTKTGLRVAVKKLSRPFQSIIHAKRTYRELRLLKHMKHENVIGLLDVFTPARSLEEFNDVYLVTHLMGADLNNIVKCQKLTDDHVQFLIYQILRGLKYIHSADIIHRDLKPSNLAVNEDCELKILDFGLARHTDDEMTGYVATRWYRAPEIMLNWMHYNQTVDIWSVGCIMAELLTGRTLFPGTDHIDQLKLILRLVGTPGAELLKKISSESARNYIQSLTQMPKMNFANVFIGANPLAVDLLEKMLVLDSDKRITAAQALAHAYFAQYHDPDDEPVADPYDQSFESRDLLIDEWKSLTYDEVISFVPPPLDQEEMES

[4] = Half life in iv dosed Sprague-Dawley rat; assay type: ADME, organism-based; conditions: in vivo
In short: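 Half-life was measured in fasted male Sprague–Dawley rats and is the mean of 4 iv experiments. Depending on the compound, the vehicle was 20% captisol or NMP/H₂O (1/1).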

[5] = Bioavailability in iv and po dosed Sprague-Dawley rat; assay type: ADME, organism-based; conditions: in vivo
In short: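 Fasted male Sprague–Dawley rats were dosed iv and po. […] Depending on the compound, the vehicle was 20% captisol or NMP/H₂O (1/1).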

SMILES | EC50 [1] | Ki [2] | EC50 [3] | half-life [4] | bioavailability [5] | IC50 [1] | IC50 [3]
CCC(=O)Nc1nc(-c2ccc(F)c(C)n2)c(-c2ccc3nccnc3c2)[nH]1 | 156 nM | 8.8 nM | 13500 nM | – | – | – | –
COCCC(=O)Nc1nc(-c2ccc(F)c(C)n2)c(-c2ccc3nccnc3c2)[nH]1 | 148 nM | 19 nM | 14800 nM | 13.2 h | 41% | – | –
CC(=O)Nc1nc(-c2ccc(F)c(C)n2)c(-c2ccc3ncnn3c2)[nH]1 | 111 nM | 2.07 nM | 28100 nM | – | – | – | –
CC(=O)Nc1nc(-c2ccc(F)c(C)n2)c(-c2ccc3nccnc3c2)[nH]1 | 180 nM | – | 14800 nM | 7.8 h | 66% | – | –
Cc1nc(-c2nc(N3CCOCC3)[nH]c2-c2ccc3ncnn3c2)ccc1F | 513 nM | 15 nM | 46300 nM | 0.4 h | 25% | – | –
COCC(=O)Nc1nc(-c2ccc(F)c(C)n2)c(-c2ccc3nccnc3c2)[nH]1 | 61 nM | 7.2 nM | 15000 nM | – | – | – | –
CC(=O)N1CCN(c2nc(-c3ccc(F)c(C)n3)c(-c3ccc4ncnn4c3)[nH]2)CC1 | 1220 nM | 15.2 nM | 14200 nM | – | – | – | –
Cc1cccc(-c2nc(N)sc2-c2ccc3nccnc3c2)n1 | 80 nM | 0.33 nM | 22000 nM | 7.4 h | 87% | – | –
Cc1nc(-c2nc(N)[nH]c2-c2ccc3nccnc3c2)ccc1F | – | 0.7 nM | – | 0.6 h | 28% | 33.5 nM | 12500 nM
Cc1nc(-c2nc(N3CCN(C)CC3)[nH]c2-c2ccc3ncnn3c2)ccc1F | 344 nM | 16.4 nM | 10900 nM | – | – | – | –
Cc1nc(-c2nc(N3CCN(S(C)(=O)=O)CC3)[nH]c2-c2ccc3ncnn3c2)ccc1F | 414 nM | 3 nM | 41200 nM | – | – | – | –
Cc1nc(-c2nc(NC(=O)C(C)C)[nH]c2-c2ccc3nccnc3c2)ccc1F | – | > 28000 nM | – | – | – | – | –
Cc1nc(-c2nc(N3CCCCC3)[nH]c2-c2ccc3ncnn3c2)ccc1F | – | 53.2 nM | – | – | – | – | –
CC(=O)Nc1nc(-c2cccc(C)n2)c(-c2ccc3ncnn3c2)[nH]1 | 165 nM | 2.95 nM | 57800 nM | 7.1 h | 100% | – | –
